SENP1 inh = blocks the human SENP1 SUMO protease catalytic domain; Q9P0U3; recombinant SENP1 catalytic domain, CyPet-SUMO1-YPet FRET cleavage; inhibition, % at 10 µM; 360,000 compounds, 0.21% hits;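 active = inhibition at least 30% at 10 µM, raw YFP signal under a set limit, fluorescence ratio 0.5 to 1.5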
Target sequence (Q9P0U3 419-644 limits assumed): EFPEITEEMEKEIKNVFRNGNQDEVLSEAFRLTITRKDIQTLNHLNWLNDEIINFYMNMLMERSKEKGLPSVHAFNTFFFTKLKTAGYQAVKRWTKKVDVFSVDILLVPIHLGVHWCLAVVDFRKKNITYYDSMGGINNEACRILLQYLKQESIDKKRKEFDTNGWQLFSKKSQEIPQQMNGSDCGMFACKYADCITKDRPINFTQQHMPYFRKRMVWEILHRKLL
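material = recombinant human SENP1 catalytic domain, His6-tagged | quantity = 20 pM enzyme | reagent = 25 nM SUMO1 FRET substrate | compound dosing = 10 µM single point, 0.5% DMSO | timing = 50 min enzyme reaction, room temperature, light-protected | detection = FRET, CFP and YFP emission | control set = no-enzyme low, enzyme-DMSO high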
FAS TE block = inhibitors of human fatty acid synthase thioesterase domain; inhibition, % at 15 µM; 360,000 compounds, 0.67% hits; recombinant FAS-TE, OMFH fluorogenic substrate, fluorescence endpoint; P49327;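 active = compounds whose normalised, plate-corrected inhibition of enzyme fluorescence in the single-dose primary screen is 50% or more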
Arrestin-AP2 inh = human beta-arrestin and AP2 interaction inhibition; FITC-arrestin peptide / GST-AP2 beads, flow cytometry; AP2 beta2 appendage carries R879A mutation; inhibition, % at 10 µM; 340,000 compounds, 0.31% hits; AID 504490;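 active = inhibition above a set limit, near 3 SD of compounds lacking own fluorescence, cut at about 54% in these data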
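Measured by: flow cytometry, FL1 (488/535 nm); Material: AP2 appendage R879A on GSH beads; Evaluation: percent response; Timing: pre-incubation 12 min, peptide binding 1 h, room temperature; Also added: 50 nM FITC-arrestin peptide; Medium: PBS with 0.05% Tween 20 and 0.1% BSA.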
JMJD2C inh = human JMJD2C demethylase inhibition; Q9H3R0; GST-JMJD2C(1-420) H3K9me3 demethylation, DELFIA europium; inhibition, % at 2.35 µM; 330,000 compounds, 0.069% hits; AID 2099;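 active = more than half of a compound's replicate wells show inhibition beyond 50%, single wells judged on their own value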;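 note: signal counts dimethyl H3K9 product captured on neutravidin plate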
Target sequence (Q9H3R0 1-420 limits assumed): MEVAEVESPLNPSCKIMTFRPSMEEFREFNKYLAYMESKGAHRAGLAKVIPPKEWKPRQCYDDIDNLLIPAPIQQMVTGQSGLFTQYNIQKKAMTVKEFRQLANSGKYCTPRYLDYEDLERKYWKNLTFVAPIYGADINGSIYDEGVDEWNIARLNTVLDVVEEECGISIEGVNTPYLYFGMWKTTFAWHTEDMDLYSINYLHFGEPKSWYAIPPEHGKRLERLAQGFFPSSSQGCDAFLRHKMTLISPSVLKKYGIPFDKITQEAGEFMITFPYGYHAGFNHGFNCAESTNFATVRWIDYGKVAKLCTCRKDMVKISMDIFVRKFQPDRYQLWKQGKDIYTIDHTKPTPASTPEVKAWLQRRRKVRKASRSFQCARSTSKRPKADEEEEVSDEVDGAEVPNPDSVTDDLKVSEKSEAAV
FAS-TE inh conf = FAS thioesterase (human) inhibition, confirmation. shares compounds with FAS TE block. recombinant FAS-TE, OMFH fluorogenic substrate, fluorescence. inhibition, % at 15 µM. 2,300 compounds, 45% hits. AID 624325;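 active = compounds inhibiting the enzyme by at least 50% at 15 µM in any one of the replicates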
Of the large screens only hits and unclear results are named; the others gave an inactive call (follow-up assays come after a bar, where shown). An excerpt weighted towards active compounds, which were near 1.1% of everything screened.

Cc1ccc2c(c1)C(c1ccccc1)N(C(=O)c1cccc([N+](=O)[O-])c1)CC(=O)N2 (stereo not given)	FAS TE block 78.2 | FAS-TE inh conf 87.1
Cc1cc(C)cc(NC(=S)NCC2CCCO2)c1 (stereo not given)	none
CCCOc1ccc(NC(=O)CC2C(=O)N(CC)C(=S)N2Cc2cccs2)cc1 (stereo not given)	FAS TE block 59.2 | FAS-TE inh conf 65.2
COc1ccc(NC(=O)/C(C#N)=C\c2cc(C)n(-c3ccc4c(c3)OCO4)c2C)cc1	FAS TE block 54.2 | FAS-TE inh conf inactive
CCOc1ccc(S(=O)(=O)N2CCC(C(=O)Nc3ccc(C)c(S(=O)(=O)N4CCOCC4)c3)CC2)cc1	FAS TE block 52 (no result: JMJD2C inh) | FAS-TE inh conf inactive
CCN(C[C@H]1N[C@@](Cc2ccccc2)(C(=O)OC)[C@H]2C(=O)N(Cc3ccccc3)C(=O)[C@@H]12)C(=O)Nc1ccc(C(F)(F)F)cc1	FAS TE block 62 | FAS-TE inh conf inactive
CN(C)CCCNC(=O)/C(=C\C=C\c1ccccc1)NC(=O)c1ccc([N+](=O)[O-])cc1	FAS TE block 86.4 | FAS-TE inh conf 89.3
COc1ccc(S(=O)(=O)N2CCCCC2)cc1NC(=O)c1cccc(S(=O)(=O)N2CC(C)OC(C)C2)c1 (stereo not given)	FAS TE block 65.3 (no result: JMJD2C inh) | FAS-TE inh conf inactive
COCCNC(=O)C(c1ccc(Cl)cc1)N(C(=O)CCC(=O)Nc1ccccn1)C1CCCC1 (stereo not given)	none
O=C(NC12CC3CC(CC(C3)C1)C2)c1cc([N+](=O)[O-])ccc1Cl	FAS TE block 59 | FAS-TE inh conf inactive
Cc1cc(C(=O)OCC(=O)Nc2cccc([N+](=O)[O-])c2)c(C)o1	FAS TE block 65.8 | FAS-TE inh conf 61.8
O=C(Nc1ccc(Cc2ccncc2)cc1)c1ccc(Cl)c([N+](=O)[O-])c1	FAS TE block 55.7 | FAS-TE inh conf 62.5
CS(=O)(=O)c1ccc(Cl)c(C(=O)NCC2CCCCC2)c1	none
CC(=O)C1=C(O)C(=O)N(c2ccc(S(=O)(=O)Nc3nccs3)cc2)C1c1ccc([N+](=O)[O-])cc1 (stereo not given)	none
COc1cccc(-n2c(SCC(=O)Nc3sc4c(c3C(N)=O)CCC4)nc3ccccc3c2=O)c1	FAS TE block 77 | FAS-TE inh conf inactive
Cc1ccccc1N(CC(=O)NCc1ccc2c(c1)OCO2)C(=O)C1CSC(=O)C1 (stereo not given)	FAS TE block 68.8 | FAS-TE inh conf 66.5
CC1(C)C(CC2OCC(CN3CCCCC3)O2)[C@H]2CC[C@@H]1C2 (stereo not given in full)	none
O=C1CN(C(=O)c2cc([N+](=O)[O-])ccc2Cl)C(c2ccc(F)cc2)c2cc(F)ccc2N1 (stereo not given)	FAS TE block 75.4 | FAS-TE inh conf inactive
COCCNC(=O)CN(C(=O)c1ccc(N2CCCC2)nc1)c1ccc(F)c(Cl)c1	none
CN(c1ccccc1)S(=O)(=O)c1cccc(NC(=O)CCNC(=O)c2ccc([N+](=O)[O-])cc2)c1	FAS TE block 54 | FAS-TE inh conf 61
COc1ccc([C@@H]2[C@@H]3C(=O)N(C(C)(C)C)C(=O)[C@@H]3[C@]3(Cc4ccc(Cl)cc4)C(=O)N(c4cccc(Br)c4)C(=O)N23)cc1	FAS TE block 95 | FAS-TE inh conf inactive
CCc1ccccc1NC(=O)CSc1nc2ccccc2nc1N1CCOCC1	none
O=C(CCN1C(=O)/C(=C/c2ccccc2Cl)SC1=S)Nc1ccccn1	FAS TE block 64.7 | FAS-TE inh conf 58.5
C[C@H](NC(=O)[C@@H]1Cc2ccccc2CN1C(=O)OC(C)(C)C)C(=O)NC1CCCCC1	none
COc1ccc2[nH]c3c(c2c1)CCN1C(=O)C(CC(=O)NCCN2CCOCC2)C[C@H](C(=O)N2CCOCC2)[C@@]31CCC1CCCC1 (stereo not given in full)	none (no result: JMJD2C inh)
CCNc1nc(SC(C)C(=O)Nc2ccccc2)nc(N2CCOCC2)n1 (stereo not given)	none
CC[C@]12c3[nH]c4ccc(Cl)cc4c3CCN1C(=O)[C@@H](CC(=O)NCc1ccc(OC)c(OC)c1)C[C@@H]2C(=O)N1CCN(C(=O)C2CC2)CC1	none (no result: JMJD2C inh)
CCOC1=C2CN(S(=O)(=O)c3ccc(C)cc3)C(c3ccc(CC)cc3)CC2N(S(=O)(=O)c2ccc(C)cc2)C(c2ccc(CC)cc2)C1 (stereo not given)	none (no result: FAS TE block, Arrestin-AP2 inh, JMJD2C inh)
O=C(NCC1CCCCC1)c1cc([N+](=O)[O-])ccc1Cl	FAS TE block 51 | FAS-TE inh conf 56
C[C@@]12C(=O)N(Cc3ccccc3)CC(=O)N1[C@H]1c3ccccc3OC[C@@H]1[C@@H]2c1ccccc1	none
Cc1ccc2cc(COC(=O)c3cccc([N+](=O)[O-])c3)c(=O)[nH]c2c1	FAS TE block 63 | FAS-TE inh conf inactive
CN(C)S(=O)(=O)c1ccc(N2C(=O)CC2(/C=C/c2ccccc2)C(=O)NC2CCCC2)cc1 (stereo not given)	FAS TE block 60 | FAS-TE inh conf inactive
CCn1c2ccccc2c2cc(NC(=O)C3CCN(S(=O)(=O)c4cccs4)CC3)ccc21	FAS TE block 65.9 | FAS-TE inh conf inactive
COc1cccc2cc(C(=O)NCCC3=CCCCC3)c(=O)oc12	FAS TE block 59 | FAS-TE inh conf inactive
O=C(NNc1nc(-c2ccccc2)c2cc(Br)ccc2n1)c1ccc(S(=O)(=O)N2CCCCC2)cc1	FAS TE block 74 | FAS-TE inh conf inactive
CCC(=O)NC1=C(NC(C)c2ccccc2)C(=O)c2ccccc2C1=O (stereo not given)	none
CC(C)Cn1c(=O)c2ccccc2c2ccccc2c1=O	none
Cc1ccc(C(=O)N/C(=C\c2ccc([N+](=O)[O-])cc2)C(=O)NCCc2ccccc2)cc1	none
Cc1cc(C)cc(N=C2NC(=O)CS2)c1	none
Cc1ccc(-c2cc(C(F)F)n3ncc(C(=O)N4CCc5ccccc5C4)c3n2)cc1	FAS TE block 53.1 | FAS-TE inh conf inactive
CC(Cc1ccccc1)NC(=O)c1cc([N+](=O)[O-])ccc1Cl (stereo not given)	FAS TE block 58 | FAS-TE inh conf 70
CCCCOc1ccc(C(=O)N/C(=C/C=C/c2ccccc2)C(=O)NCCCO)cc1	none
Cc1ccc(S(=O)(=O)/N=C(\Sc2ccccc2)c2ccccc2)cc1	FAS TE block 63 | FAS-TE inh conf 51
O=C(c1ccc(N2CCOCC2)c([N+](=O)[O-])c1)N1CCN(c2ccccc2)CC1	none (no result: JMJD2C inh)
